≈ marks a conversion by molar mass, not a printed value.
Experiments:
Format in all cases: functional
Cryptococcus neoformans [1] = assay: Antimicrobial activity against Cryptococcus neoformans IM 031631 isolate at 100 ug/ml after 48 hrs
How it was run: (§1)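 Percent growth inhibition in 96-well microplates. Compound stocks in DMSO (≤2%) were diluted in RPMI-1640 to final 100–6.25 µg/mL, and 100 µL inoculum was added (final 200 µL). Controls were a growth well (inoculum with matching DMSO, no compound) and a sterility well (no inoculum). Inhibition was calculated against growth and sterility wells.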

Cryptococcus neoformans [2] = assay: Antimicrobial activity against Cryptococcus neoformans IM 972724 isolate at 6.25 ug/ml after 48 hrs
How it was run: (§2)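 Clinical Cryptococcus isolates kept on Sabouraud-dextrose agar slopes; inoculum 1–5 × 10³ CFU/mL. Quinoline DMSO stocks were diluted in RPMI-1640 to final 100–6.25 µg/mL, with DMSO ≤2%. An equal volume of inoculum was added (200 µL per well). Run in triplicate.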

Cryptococcus neoformans [3] = assay: Antimicrobial activity against Cryptococcus neoformans IM 972751 isolate at 100 ug/ml after 48 hrs; how it was run: as §2
Candida albicans [4] = assay: Antimicrobial activity against Candida albicans ATCC 10231 at 100 ug/ml after 24 hrs; settings: ATCC 10231, 24 h
How it was run: (§3)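 Growth-inhibition microplate test. Strains are grown on Sabouraud-chloramphenicol agar for 48 h at 30 °C, and inoculum is added to RPMI-1640 containing compound at a final 100–6.25, with DMSO ≤2%. Each strain has a growth control (same DMSO, no compound) and a sterility control.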

Aspergillus niger = assay: Antifungal activity against Aspergillus niger ATCC 9029 after 48 hrs by broth microdilution technique; settings: ATCC 9029, 48 h
How it was run: (§4)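 CLSI broth microdilution: M-27 A2 for yeasts and M-38 A for filamentous fungi. Medium is RPMI-1640 buffered to pH 7.0 with MOPS. Compound is diluted twofold from 250 to 0.98, final DMSO ≤2%. Inoculum is 1–5 × 10³ CFU/mL. Plates are incubated at 35 °C in a moist, dark chamber and read visually at 48 h. MIC100 is the lowest concentration giving total growth inhibition versus drug-free control.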

Cryptococcus neoformans [5] = assay: Antimicrobial activity against Cryptococcus neoformans IM 031706 isolate at 12.5 ug/ml after 48 hrs; how it was run: as §1
Cryptococcus neoformans [6] = assay: Antimicrobial activity against Cryptococcus neoformans IM 983036 isolate at 100 ug/ml after 48 hrs; how it was run: as §2
Candida albicans [7] = assay: Antifungal activity against Candida albicans ATCC 10231 after 48 hrs by broth microdilution technique; settings: ATCC 10231, 48 h; how it was run: as §4
Cryptococcus neoformans [8] = assay: Antimicrobial activity against Cryptococcus neoformans IM 042074 isolate at 100 ug/ml after 48 hrs; how it was run: as §1
Cryptococcus neoformans [9] = assay: Antimicrobial activity against Cryptococcus neoformans IM 052470 isolate at 12.5 ug/ml after 48 hrs; how it was run: as §1
Cryptococcus neoformans [10] = assay: Antimicrobial activity against Cryptococcus neoformans ATCC 32264 at 12.5 ug/ml after 48 hrs; settings: ATCC 32264, 48 h; how it was run: as §1
Cryptococcus neoformans [11] = assay: Antimicrobial activity against Cryptococcus neoformans IM 961951 isolate at 50 ug/ml after 48 hrs; how it was run: as §2
Cryptococcus neoformans [12] = assay: Antimicrobial activity against Cryptococcus neoformans IM 983040 isolate at 100 ug/ml after 48 hrs; how it was run: as §2
Candida albicans [13] = assay: Antimicrobial activity against Candida albicans ATCC 10231 at 6.25 ug/ml after 24 hrs; settings: ATCC 10231, 24 h; how it was run: as §3
Cryptococcus neoformans [14] = assay: Antimicrobial activity against Cryptococcus neoformans IM 031631 isolate at 6.25 ug/ml after 48 hrs; how it was run: as §1
Candida albicans [15] = assay: Antimicrobial activity against Candida albicans ATCC 10231 at 12.5 ug/ml after 24 hrs; settings: ATCC 10231, 24 h; how it was run: as §3
Nannizzia gypsea = assay: Antifungal activity against Microsporum gypseum C115 after 48 hrs by broth microdilution technique; how it was run: as §4
Cryptococcus neoformans [16] = assay: Antimicrobial activity against Cryptococcus neoformans IM 031706 isolate at 25 ug/ml after 48 hrs; how it was run: as §1
Cryptococcus neoformans [17] = assay: Antifungal activity against Cryptococcus neoformans ATCC 32264 after 48 hrs by broth microdilution technique; settings: ATCC 32264, 48 h; how it was run: as §4
Cryptococcus neoformans [18] = assay: Antimicrobial activity against Cryptococcus neoformans IM 00319 isolate at 25 ug/ml after 48 hrs; how it was run: as §1
Cryptococcus neoformans [19] = assay: Antimicrobial activity against Cryptococcus neoformans IM 00319 isolate at 12.5 ug/ml after 48 hrs; how it was run: as §1
Cryptococcus neoformans [20] = assay: Antimicrobial activity against Cryptococcus neoformans IM 972724 isolate at 12.5 ug/ml after 48 hrs; how it was run: as §2
Cryptococcus neoformans [21] = assay: Antimicrobial activity against Cryptococcus neoformans IM 983036 isolate at 12.5 ug/ml after 48 hrs; how it was run: as §2
Cryptococcus neoformans [22] = assay: Antimicrobial activity against Cryptococcus neoformans IM 972751 isolate at 6.25 ug/ml after 48 hrs; how it was run: as §2
Cryptococcus neoformans [23] = assay: Antimicrobial activity against Cryptococcus neoformans IM 983040 isolate at 12.5 ug/ml after 48 hrs; how it was run: as §2
Cryptococcus neoformans [24] = assay: Antimicrobial activity against Cryptococcus neoformans IM 042074 isolate at 50 ug/ml after 48 hrs; how it was run: as §1
Cryptococcus neoformans [25] = assay: Antimicrobial activity against Cryptococcus neoformans IM 042074 isolate at 6.25 ug/ml after 48 hrs; how it was run: as §1
Cryptococcus neoformans [26] = assay: Antimicrobial activity against Cryptococcus neoformans IM 983036 isolate at 50 ug/ml after 48 hrs; how it was run: as §2
Saccharomyces cerevisiae = assay: Antifungal activity against Saccharomyces cerevisiae ATCC 9763 after 48 hrs by broth microdilution technique; settings: ATCC 9763, 48 h; how it was run: as §4
Cryptococcus neoformans [27] = assay: Antimicrobial activity against Cryptococcus neoformans IM 00319 isolate at 50 ug/ml after 48 hrs; how it was run: as §1
Cryptococcus neoformans [28] = assay: Antimicrobial activity against Cryptococcus neoformans IM 972724 isolate at 25 ug/ml after 48 hrs; how it was run: as §2
Cryptococcus neoformans [29] = assay: Antimicrobial activity against Cryptococcus neoformans IM 972751 isolate at 25 ug/ml after 48 hrs; how it was run: as §2
Cryptococcus neoformans [30] = assay: Antimicrobial activity against Cryptococcus neoformans IM 031631 isolate at 12.5 ug/ml after 48 hrs; how it was run: as §1
Cryptococcus neoformans [31] = assay: Antimicrobial activity against Cryptococcus neoformans IM 031631 isolate at 50 ug/ml after 48 hrs; how it was run: as §1
Cryptococcus neoformans [32] = assay: Antimicrobial activity against Cryptococcus neoformans IM 961951 isolate at 6.25 ug/ml after 48 hrs; how it was run: as §2
Cryptococcus neoformans [33] = assay: Antimicrobial activity against Cryptococcus neoformans IM 961951 isolate at 12.5 ug/ml after 48 hrs; how it was run: as §1
Aspergillus fumigatus = assay: Antifungal activity against Aspergillus fumigatus ATTC 26934 after 48 hrs by broth microdilution technique; how it was run: as §4
Cryptococcus neoformans [34] = assay: Antimicrobial activity against Cryptococcus neoformans IM 972751 isolate at 12.5 ug/ml after 48 hrs; how it was run: as §2
Cryptococcus neoformans [35] = assay: Antimicrobial activity against Cryptococcus neoformans IM 052470 isolate at 100 ug/ml after 48 hrs; how it was run: as §1
Trichophyton rubrum = assay: Antifungal activity against Trichophyton rubrum C110 after 48 hrs by broth microdilution technique; settings: read-out: MIC; how it was run: as §4
Cryptococcus neoformans [36] = assay: Antimicrobial activity against Cryptococcus neoformans IM 983040 isolate at 25 ug/ml after 48 hrs; how it was run: as §2
Cryptococcus neoformans [37] = assay: Antimicrobial activity against Cryptococcus neoformans IM 031706 isolate at 6.25 ug/ml after 48 hrs; how it was run: as §1

Compound: Cc1cc(-c2ccncc2)nc2ccccc12
- inhibition at 100 µg/mL (Cryptococcus neoformans [1]): 100%
- inhibition at 6.25 µg/mL (Cryptococcus neoformans [2]): 0%
- inhibition at 100 µg/mL (Cryptococcus neoformans [3]): 98%
- inhibition at 100 µg/mL (Candida albicans [4]): 100%
- MIC (Aspergillus niger): 200 µg/mL (≈ 908 µM)
- inhibition at 12.5 µg/mL (Cryptococcus neoformans [5]): 41%
- inhibition at 100 µg/mL (Cryptococcus neoformans [6]): 79%
- MIC (Candida albicans [7]): 100 µg/mL (≈ 454 µM)
- inhibition at 100 µg/mL (Cryptococcus neoformans [8]): 92%
- inhibition at 12.5 µg/mL (Cryptococcus neoformans [9]): 24%
- inhibition at 12.5 µg/mL (Cryptococcus neoformans [10]): 90.5%
- inhibition at 50 µg/mL (Cryptococcus neoformans [11]): 89%
- inhibition at 100 µg/mL (Cryptococcus neoformans [12]): 45%
- inhibition at 6.25 µg/mL (Candida albicans [13]): 19%
- inhibition at 6.25 µg/mL (Cryptococcus neoformans [14]): 12%
- inhibition at 12.5 µg/mL (Candida albicans [15]): 41%
- MIC (Nannizzia gypsea): 25 µg/mL (≈ 113 µM)
- inhibition at 25 µg/mL (Cryptococcus neoformans [16]): 57%
- MIC (Cryptococcus neoformans [17]): 25 µg/mL (≈ 113 µM)
- inhibition at 25 µg/mL (Cryptococcus neoformans [18]): 52%
- inhibition at 12.5 µg/mL (Cryptococcus neoformans [19]): 32%
- inhibition at 12.5 µg/mL (Cryptococcus neoformans [20]): 0%
- inhibition at 12.5 µg/mL (Cryptococcus neoformans [21]): 20%
- inhibition at 6.25 µg/mL (Cryptococcus neoformans [22]): 0%
- inhibition at 12.5 µg/mL (Cryptococcus neoformans [23]): 0%
- inhibition at 50 µg/mL (Cryptococcus neoformans [24]): 87%
- inhibition at 6.25 µg/mL (Cryptococcus neoformans [25]): 68%
- inhibition at 50 µg/mL (Cryptococcus neoformans [26]): 69%
- MIC (Saccharomyces cerevisiae): 50 µg/mL (≈ 227 µM)
- inhibition at 50 µg/mL (Cryptococcus neoformans [27]): 80%
- inhibition at 25 µg/mL (Cryptococcus neoformans [28]): 8%
- inhibition at 25 µg/mL (Cryptococcus neoformans [29]): 9%
- inhibition at 12.5 µg/mL (Cryptococcus neoformans [30]): 36%
- inhibition at 50 µg/mL (Cryptococcus neoformans [31]): 75%
- inhibition at 6.25 µg/mL (Cryptococcus neoformans [32]): 4%
- inhibition at 12.5 µg/mL (Cryptococcus neoformans [33]): 34%
- MIC (Aspergillus fumigatus): 50 µg/mL (≈ 227 µM)
- inhibition at 12.5 µg/mL (Cryptococcus neoformans [34]): 0%
- inhibition at 100 µg/mL (Cryptococcus neoformans [35]): 99%
- MIC (Trichophyton rubrum): 25 µg/mL (≈ 113 µM)
- inhibition at 25 µg/mL (Cryptococcus neoformans [36]): 12%
- inhibition at 6.25 µg/mL (Cryptococcus neoformans [37]): 21%

Compound: c1ccc(-c2ccc3ccccc3n2)cc1 [2-PHENYLQUINOLINE]
- inhibition at 100 µg/mL (Cryptococcus neoformans [1]): 74%
- inhibition at 6.25 µg/mL (Cryptococcus neoformans [2]): 0%
- inhibition at 100 µg/mL (Cryptococcus neoformans [3]): 83%
- inhibition at 100 µg/mL (Candida albicans [4]): 0%
- MIC (Aspergillus niger): > 250 µg/mL
- inhibition at 12.5 µg/mL (Cryptococcus neoformans [5]): 0%
- inhibition at 100 µg/mL (Cryptococcus neoformans [6]): 32%
- MIC (Candida albicans [7]): 250 µg/mL (≈ 1220 µM)
- inhibition at 100 µg/mL (Cryptococcus neoformans [8]): 84%
- inhibition at 12.5 µg/mL (Cryptococcus neoformans [9]): 21%
- inhibition at 12.5 µg/mL (Cryptococcus neoformans [10]): 32%
- inhibition at 50 µg/mL (Cryptococcus neoformans [11]): 32%
- inhibition at 100 µg/mL (Cryptococcus neoformans [12]): 50%
- inhibition at 6.25 µg/mL (Candida albicans [13]): 0%
- inhibition at 6.25 µg/mL (Cryptococcus neoformans [14]): 0%
- inhibition at 12.5 µg/mL (Candida albicans [15]): 0%
- MIC (Nannizzia gypsea): 16 µg/mL (≈ 77.9 µM)
- inhibition at 25 µg/mL (Cryptococcus neoformans [16]): 17%
- MIC (Cryptococcus neoformans [17]): 31.2 µg/mL (≈ 152 µM)
- inhibition at 25 µg/mL (Cryptococcus neoformans [18]): 14%
- inhibition at 12.5 µg/mL (Cryptococcus neoformans [19]): 0%
- inhibition at 12.5 µg/mL (Cryptococcus neoformans [20]): 13%
- inhibition at 12.5 µg/mL (Cryptococcus neoformans [21]): 0%
- inhibition at 6.25 µg/mL (Cryptococcus neoformans [22]): 0%
- inhibition at 12.5 µg/mL (Cryptococcus neoformans [23]): 4%
- inhibition at 50 µg/mL (Cryptococcus neoformans [24]): 77%
- inhibition at 6.25 µg/mL (Cryptococcus neoformans [25]): 0%
- inhibition at 50 µg/mL (Cryptococcus neoformans [26]): 12%
- MIC (Saccharomyces cerevisiae): 125 µg/mL (≈ 609 µM)
- inhibition at 50 µg/mL (Cryptococcus neoformans [27]): 34%
- inhibition at 25 µg/mL (Cryptococcus neoformans [28]): 35%
- inhibition at 25 µg/mL (Cryptococcus neoformans [29]): 22%
- inhibition at 12.5 µg/mL (Cryptococcus neoformans [30]): 5%
- inhibition at 50 µg/mL (Cryptococcus neoformans [31]): 34%
- inhibition at 6.25 µg/mL (Cryptococcus neoformans [32]): 0%
- inhibition at 12.5 µg/mL (Cryptococcus neoformans [33]): 0%
- MIC (Aspergillus fumigatus): > 250 µg/mL
- inhibition at 12.5 µg/mL (Cryptococcus neoformans [34]): 0%
- inhibition at 100 µg/mL (Cryptococcus neoformans [35]): 88%
- MIC (Trichophyton rubrum): 25 µg/mL (≈ 122 µM)
- inhibition at 25 µg/mL (Cryptococcus neoformans [36]): 13%
- inhibition at 6.25 µg/mL (Cryptococcus neoformans [37]): 0%

Reference: ChEMBL document CHEMBL1140069, “In vitro antifungal activity of polyfunctionalized 2-(hetero)arylquinolines prepared through imino Diels-Alder reactions” (2008)
